FLuc stim CS: FLuc activators, initial screening, artefact control for FLuc-dependent activation tests, biochemical, ATPlite luminescence; Luciferin 4-monooxygenase (Photinus pyralis), P08659; ATPlite luciferase biochemical, 10 min; 0 = ATP-free wells, 1 = DMSO control; activation factor at 10 µM; 200,000 tested, under 10 active;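 active means luciferase activation factor, scaled between plate controls, of at least 2 with compound at 10 µM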
Target sequence (P08659 whole entry, looked up): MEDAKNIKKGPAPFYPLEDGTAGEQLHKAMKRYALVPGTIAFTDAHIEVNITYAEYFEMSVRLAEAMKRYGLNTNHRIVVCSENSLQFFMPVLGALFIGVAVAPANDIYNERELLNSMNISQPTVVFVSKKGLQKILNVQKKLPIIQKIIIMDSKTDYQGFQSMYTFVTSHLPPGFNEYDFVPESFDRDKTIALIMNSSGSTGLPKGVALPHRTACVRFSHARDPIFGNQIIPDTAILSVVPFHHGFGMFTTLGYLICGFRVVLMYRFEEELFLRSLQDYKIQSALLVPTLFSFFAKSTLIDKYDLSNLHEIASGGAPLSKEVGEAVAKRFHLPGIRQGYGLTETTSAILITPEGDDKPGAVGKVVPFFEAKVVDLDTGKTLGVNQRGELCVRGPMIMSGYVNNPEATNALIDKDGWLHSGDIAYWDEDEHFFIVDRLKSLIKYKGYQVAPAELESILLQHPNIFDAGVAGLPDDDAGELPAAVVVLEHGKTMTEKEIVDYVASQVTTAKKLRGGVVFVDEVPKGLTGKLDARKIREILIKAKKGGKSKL
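Material: Luciferase/luciferin reagent mix | Doses: Test compounds dosed from 2 mM stocks in 100% DMSO | Timing: 10 min incubation after luciferase reagent addition, room temperature | Measured by: Luminescence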
STAT3 activator: IL-6 driven STAT3 reporter potentiators, primary screen, U3A cells, luciferase, luminescence, MLSCN library; IL-6 STAT3-luciferase reporter; 100% = signal with IL-6 EC80 alone; AID 871, 2007; activation (% of control), % at 5.6 µM; 190,000 compounds, 0.91% hits;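 active means activation above the screen-wide mean of compound activation plus 3 SD, cut at about 130% in these data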;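 further: 0% = background luminescence of wells with medium and substrate only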
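Test system: STAT3-luciferase reporter U3A cells; Detection: reporter luminescence signal; Times: 1 h compound pre-exposure, 6 h IL-6 stimulation, 37 °C; Benchmarks: IL-6-only high control; Also added: IL-6 stimulus at 33 ng/mL final.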
STAT1 activator: STAT1 signaling activators, primary screen, cell-based, HTS, luciferase reporter; NIH 3T3 STAT1-luciferase reporter, IFN-gamma, luminescence; 100% = IFN-gamma alone, no compound; activation (% of control), % at 5.5 µM; 200,000 compounds, 2.6% hits; AID 932, 2007;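 active means activation above the screen-wide mean activation plus 3 SD, cut at about 130% in these data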;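 further: raw ratio to IFN-gamma control signal so 100% means no change and 0% no light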
FLuc inhib CS: firefly luciferase enzyme inhibitors, primary screen, artefact control for luciferase-based inhibitor screens, biochemical, luminescence, ATPLite; Luciferin 4-monooxygenase (Photinus pyralis), P08659; 10 min; inhibition, % at 10 µM; 200,000 compounds, 1.5% hits; AID 1006, 2008;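 active means inhibition above about 50% when tested at 10 µM, limit read from the data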
STAT1 blocker: STAT1 signaling inhibitors, primary screen, cell-based, HTS, luciferase reporter. AID 920, 2007. inhibition, % at 5.5 µM. NIH 3T3 STAT1-luciferase reporter, IFN-gamma, luminescence. 200,000 compounds, 0.35% hits;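 active means inhibition above a set limit, the mean inhibition across all tested compounds plus 3 SD, cut at about 34% in these data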;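 further: 0% = IFN-gamma with DMSO and 100% = IFN-gamma with 300 µM nifuroxazide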
STAT3 inh: IL-6 driven STAT3 reporter inhibitors, primary screen, U3A cells, luciferase, luminescence, MLSCN library; IL-6 STAT3-luciferase reporter; host cell line lacks STAT1; inhibition, % at 5.5 µM; 190,000 compounds, 0.89% hits; AID 862, 2007;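 active means inhibition above the mean inhibition across all screened compounds plus 3 SD, cut at about 44% in these data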;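 further: 0% = DMSO only wells and 100% = 100 µM nifuroxazide control wells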
* = called active by the depositor; . = not tested or not shown. This is a sample that favours compounds with a hit; in the whole collection about 4.9% have one here.

SMILES	FLuc stim CS	STAT3 activator	STAT1 activator	FLuc inhib CS	STAT1 blocker	STAT3 inh
c1cnc(SCCOc2ccc3c(c2)CCC3)nc1	0.8	99	150*	17	-55	2
CCN1CCCC1CNCc1cccc(OC)c1OCc1ccc(F)cc1 (stereo not drawn)	1.1	104	98	-6	2	1
C=CCSc1nn2c(=O)c3ccccc3nc2s1	0.7	96	134*	27	-37	15
Nc1nncn1C(=O)c1cccs1	1.1	108	102	-5	-2	-5
O=C(Nc1ccc2nc(-c3cccnc3)[nH]c2c1)C1CCCCC1	0.4	83	104	64*	-4	23
COc1ccc2c(c1)CC/C(=C\c1ccc(OC)c(Cn3cccn3)c1)C2=O	1	97	108	4	-9	0
CCN(CC)c1ccc(C=Nc2ccccc2C)c(O)c1	0.5	114	102	53*	-2	-13
COC(=O)c1cc(NC(=O)c2ccccc2F)cc(C(=O)OC)c1	1	89	100	0	0	20
NC1=NC(=Nc2ccc(Br)cc2)c2ccccc21	0.5	93	103	53*	-3	11
COc1ccc(-c2nc(CS(=O)CC(=O)NCc3ccco3)c(C)o2)cc1 (stereo not drawn)	1	96	101	-3	-1	13
COc1ccc(C2SCC(=O)N2c2nnc(C34CC5CC(CC(C5)C3)C4)s2)cc1 (stereo not drawn)	1	99	105	-2	-6	-2
COC(=O)c1sccc1NC(=O)c1csc(C)c1	1.1	136*	101	-5	-1	-38
Cc1cccc(N/N=C2/COC(C)(C)CC2=O)c1	0.7	97	136*	29	-40	2
Cc1ccc(OCCn2cnc3ccccc3c2=O)c([N+](=O)[O-])c1	1	118	136*	-1	-40	-11
Cc1cccc(NC(=O)c2onc3c2CCCC3)c1C	0.7	112	140*	30	-45	-10
COc1cccc(-c2nn(-c3ccccc3)cc2CO)c1	1	99	144*	0	-44	6
Cc1ccc(NC(=O)c2snc3ccc(Cl)cc23)cc1C	1	116	130*	0	-34	-14
CC(C)=CC(=O)Nc1ccccc1C(N)=O	1.1	107	101	-7	-1	-2
CCOc1ccc(N/C=C\C(=O)c2ccc3c(c2)OCO3)cc1	.	90	131*	.	-34	13
CCOC(=O)c1oc2ccccc2c1NC(=O)CN1CCOCC1	1.1	106	101	-7	-3	-4
C[N+]1(C2CCC3CCCC2C3O)CCCC1 (stereo not drawn)	1	93	98	-3	3	8
O=C(Nc1ccc(Cl)cc1)N1CCC(c2ccccc2)C1 (stereo not drawn)	0.4	102	146*	64*	-50	4
COc1ccc(C(=O)/C=C/Nc2cc(C)on2)cc1	0.8	90	139*	25	-42	19
CCc1ccccc1N(C1=NCCCS1)S(=O)(=O)c1ccc(C(C)(C)C)cc1	1	105	96	4	5	-1
C/C(=C\C(=S)Nc1ccccc1)Nc1ccc2ccccc2c1	1	122	106	2	-6	-21
SMILES	FLuc stim CS	STAT3 activator	STAT1 activator	FLuc inhib CS	STAT1 blocker	STAT3 inh
Cc1ccc(C(=O)Nc2nc3ccccc3c(=O)s2)cc1	0.2	85	125	80*	-28	21
COc1ccc(Cc2n[nH]c(=S)n2N)cc1OC	1	102	99	-4	2	0
Cc1cc(N)n2ncc(-c3ccc(F)cc3)c2n1	0.9	117	140*	7	-43	-15
CCCOc1ccc(-c2cn3ccccc3n2)cc1[N+](=O)[O-]	0.2	85	120	78*	-22	22
CN(C(=O)COc1ccccc1C(=O)NCCOc1ccccc1)c1ccccc1	1	86	83	-4	19	20
COc1cc(-c2c(C#N)c(N)nc3c2c(C)nn3-c2ccc(C)c(C)c2)cc(OC)c1OC	1	135*	94	-3	6	-34
Cc1cc(C)n2nc(C(F)(F)F)c(-c3ccccc3)c2n1	1.1	102	106	-7	-8	2
O=C1N/C(=C/c2ccc(N3CCOCC3)o2)C(=O)N1c1cccc(Cl)c1	1	93	130*	-4	-32	17
COc1ccccc1-c1n[nH]c(=S)n1N	1	91	96	-4	6	15
CCOC(=O)c1cnn(-c2cc(C)nc3c(-c4ccccc4)cnn23)c1N	1	91	95	2	6	13
CCCCCCCCCn1c2c(c(=N)c3c1CCC3)CCCC2	1	39	52	-2	52*	76*
Oc1cccnc1CCc1ccccc1	1	93	112	-4	-15	11
COc1ccc(-n2c(-c3ccc(Br)cc3)c[n+]3c2CCc2ccccc2-3)cc1	1	39	78	-4	25	72*
COc1cc(/C=C/c2noc(-c3ccccc3O)n2)cc(OC)c1OC	1	105	102	-5	-2	-7
COc1ccc(C2C(=O)c3ccccc3C2=O)cc1OC	0.2	109	112	82*	-14	-10
O=C(Nc1ccc(NC(=O)c2ccco2)nc1)c1cccnc1	0.4	84	134*	62*	-37	22
Cn1c(NC(=O)CCC2CCCCC2)cc(=O)n(C)c1=O	0.9	104	148*	9	-53	4
CCOc1ccc(NC(=O)C(CC(=O)O)Cc2ccccc2)cc1 (stereo not drawn)	1.1	97	101	-9	-1	3
O=C(Nc1ccc(N2CCCC2)c(Cl)c1)c1cccs1	0.3	94	142*	66*	-45	12
Brc1ccc(-c2ncc(-c3ccccc3)cn2)cc1	0.7	97	139*	32	-43	11
Cc1ccc(Cn2cccc(-c3nc4ccccc4s3)c2=O)cc1	1	93	140*	5	-44	15
CC1(O)N(CCC(=O)Nc2cccc(F)c2)C(=O)OC12CCCCC2 (stereo not drawn)	1	102	91	-2	8	2
CN(c1ncc(C(F)(F)F)cc1Cl)N1C(=O)c2cccc([N+](=O)[O-])c2C1=O	1	103	98	-4	0	1
O=c1[nH]c2ccccc2nc1/C=C/c1ccc(O)cc1	0.5	79	138*	54*	-44	26
